High-throughput results (PubChem)
ABCB1 block – ABCB1 efflux pump inhibitors, primary screen, cell-based, multiplex, flow cytometry, ABCG2 counter-screen; 190,000 compounds, 0.067% hits; inhibition, % at 6.6 µM; CCRF-Adr cells, JC-1 efflux; ATP-dependent translocase ABCB1 (Homo sapiens), P08183; in the data active = inhibition above about 40%;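 note: higher value means more JC-1 retained so stronger ABCB1 efflux block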
PMI act hi M6P – human PMI activators, high substrate, primary screen, biochemical, fluorescence intensity, near-saturating mannose 6-phosphate; Mannose-6-phosphate isomerase (Homo sapiens), P34949; coupled PMI enzyme assay, resazurin fluorescence, 20 min; hits give high values; 1 = untreated enzyme, 0 = substrate-free blank; activation factor at 20 µM; 190,000 compounds, 0.34% hits; AID 1216, 2008;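 active = activation factor of 2 or more at 20 µM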
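Test system: human phosphomannose isomerase with PGI, G6PDH, diaphorase coupling enzymes / Doses: 20 µM compound, 1% DMSO / Times: enzyme reaction with compound 20 min at room temperature / Measured by: Diaphorase-driven resazurin-to-resorufin fluorescence, excitation 544, emission 590 nm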
PMI activator – activators of human PMI, primary screen, biochemical, fluorescence intensity, near-Km mannose 6-phosphate; Mannose-6-phosphate isomerase (Homo sapiens), P34949; purified human PMI, coupled resazurin fluorescence, 20 min; hits give high values; 1 = vehicle control, 0 substrate-free wells; activation factor at 20 µM; 190,000 compounds, 0.005% hits;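 active = activation factor of 2 or more at 20 µM, relative to plate controls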
ROMK primary – ROMK potassium channel modulators, primary screen, cell-based, thallium flux, MLSMR library; Tet-inducible ROMK, thallium flux fluorescence; actives lie on both sides; B-score at 10 µM; 130,000 compounds, 2% hits; ATP-sensitive inward rectifier potassium channel 1 (Homo sapiens), P48048;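 active = signal ratio slope over the read window, or its plate-corrected B-score, at least 3 SD from the plate mean, either direction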;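 note: B-score of the F/F0 ratio slope over 7 to 12 s after thallium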
ABCG2 block – ABCG2 efflux pump inhibitors, primary screen, multiplex with ABCB1, IgMXP3 cells, flow cytometry; inhibition, % at 6.6 µM; AID 1325, 2008; 190,000 compounds, 0.1% hits; JC-1 efflux; Broad substrate specificity ATP-binding cassette transporter ABCG2 (Homo sapiens), Q9UNQ0;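 active = inhibition above 80%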
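Read-out basis: Efflux inhibition in percent versus controls | Test system: ABCG2 IgMXP3 and barcoded ABCB1 CCRF-Adr cell mix | Quantity: 3 million cells/mL in well | Schedule: 10 min at 25 °C | Control set: Nicardipine as high control, DMSO as low control | Reagent: JC-1 as fluorescent efflux pump substrate | Signal: Flow cytometry of retained JC-1 fluorescence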
Cl transport mod – KCC2 cotransporter modulators, thallium flux, primary screen, cell-based, HEK293 KCC2, FluoZin-2 fluorescence, MLSMR | B-score of Tl+ flux slope (higher = more flux/activation; lower = inhibition) at 10 µM | AID 1456, 2008 | KCC2 cells, thallium flux FluoZin-2 fluorescence | 190,000 compounds, 2.2% hits;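 active = thallium flux slope and its plate-corrected score both differing from the plate sample mean at a set confidence after two filtering rounds, in either direction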;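 note: slope of fluorescence scaled to starting intensity during 10 to 20 s after thallium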
KCC2 sec1 – KCC2 modulators in sodium-free buffer, confirmation, cell-based, HEK293 KCC2, thallium flux, secondary assay | shares compounds with Cl transport mod | FluoZin2 fluorescence; hits give high values | normalised thallium flux (F/F0 slope) at 10 µM | 3,700 compounds, 15% hits | AID 1713, 2009;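 active = thallium flux slope above the same plate's solvent-only control mean plus 3 SD; inconclusive = the two replicate wells disagree; inactive = no significant difference from solvent-only control wells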
KCC2 bumet counter – thallium flux persisting under bumetanide in KCC2 cells, confirmation, counter-screen for KCC2 modulator project, cell-based, HEK293 KCC2, FluoZin2, secondary assay 3. normalized thallium flux at 10 µM. HEK293-KCC2 + bumetanide/ouabain; hits give high values. shares compounds with Cl transport mod. 3,700 compounds, 49% hits;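 active = thallium entry rate above the same plate's blocked-transporter control wells by more than 3 SD; inconclusive = the two repeat wells disagree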;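 note: raw slope of fluorescence over initial fluorescence between 10 and 20 s after thallium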
KCC2 secondary2 – KCC2 modulators without ouabain present, confirmation, cell-based, HEK293 KCC2, thallium flux, FluoZin2, secondary assay 2 | shares compounds with Cl transport mod | 3,700 compounds, 23% hits | thallium flux FluoZin2 fluorescence; actives lie on both sides; F/F0 rise rate, 10–20 s post-thallium | normalized thallium flux at 10 µM;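 active = thallium flux slope more than 3 SD above or below the plate's solvent-only control mean, mostly below; inconclusive = the two repeat wells disagreed; inactive = no significant shift from solvent-only controls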
HEK counter1 – thallium flux modulation in parental HEK cells, confirmation, counter-screen for KCC2 modulator project, cell-based, counterscreen 1 | shares compounds with Cl transport mod | HEK293 parental cells, thallium flux FluoZin2, ouabain; baseline-ratio fluorescence slope, 10–20 s after thallium | thallium flux rate (normalised fluorescence) at 10 µM | 3,700 compounds, 46% hits;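 active = thallium flux rate significantly above the same plate's solvent-only control wells, beyond their mean plus 3 SD; inconclusive = the two replicate wells gave conflicting results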
KCC2 ouabain – KCC2 inhibitors and activators, ouabain retest, confirmation, HEK-KCC2 cells. shares compounds with Cl transport mod. HEK293-KCC2, thallium flux FluoZin2 fluorescence; bidirectional: low = inhibitor, high = activator. raw Tl+ flux slope (below DMSO = inhibition, above = activation) at 10 µM. 3,700 compounds, 48% hits;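 active = thallium flux slope beyond 3 SD from same-plate DMSO control mean in most replicates, usually higher, sometimes lower; inconclusive = repeat tests gave conflicting results; inactive = no significant difference from controls in most replicates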;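 note: slope of initial-normalized fluorescence between seconds 10 and 20 after thallium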
HEK counter2 – native HEK Tl+ uptake effects, second counter-screen – HEK cells, counterscreen 2, counter-screen for KCC2 modulator project, confirmation. shares compounds with Cl transport mod. HEK293 parental, thallium flux FluoZin-2 fluorescence slope. thallium flux slope at 10 µM. 3,700 compounds, 33% hits. AID 1718, 2009;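 active = thallium flux slope above the same plate's solvent-control mean plus 3 SD in both duplicate wells; inconclusive = duplicate wells that disagreed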;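 note: run without ouabain in cells lacking the KCC2 cotransporter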
Numbers stand for hits; 0 = inactive; ? = inconclusive; - = not tested or not shown. In the library only some 3.3% were active in any assay of this set; here they are far more common.

SMILES	ABCB1 block	PMI act hi M6P	PMI activator	ROMK primary	ABCG2 block	Cl transport mod	KCC2 sec1	KCC2 bumet counter	KCC2 secondary2	HEK counter1	KCC2 ouabain	HEK counter2
CCC(CC)c1nc(NCCC(=O)O)c2ccccc2n1	0	0	0	-	0	0	-	-	-	-	-	-
Cc1csc(NC(=O)CSc2ccc(-c3ccccc3)nn2)n1	0	0	0	0	0	-5.6	0	0	0.019	0	0	0
Cc1[nH][nH]c(=O)c1C(c1ccc(-c2ccc(Cl)c(Cl)c2)o1)c1c(C)[nH][nH]c1=O	0	0	0	0	0	-3.94	0	0	0.0224	0	0.015	0
O=C(NNC(=S)Nc1cccc(C(F)(F)F)c1)c1ccc(Cl)cc1Cl	0	0	0	-	0	6.3	0	0.027	0	0.021	?	0.022
Cc1ccc(CSc2nnc(-c3cccs3)n2C)cc1	0	0	0	-	0	-	-	-	-	-	-	-
O=C(Nc1ccccc1C(=O)N/N=C/c1ccco1)c1ccc(F)cc1	0	0	0	0	0	17	0.016	0.064	0	0.023	?	0.012
Cc1c(N=C2NN=C(c3c[nH]c4ccccc34)CS2)c(=O)n(-c2ccccc2)n1C	-	-	-	-	-	0	-	-	-	-	-	-
C/C(=N\Nc1nc2ccc(Cl)cc2o1)c1ccccc1	-	-	-	0	-	10.2	0	0	0	0.013	0	0.0154
N#Cc1c(-c2ccc(C(F)(F)F)cc2)cc(-c2ccccc2)[nH]c1=S	0	0	0	-	0	5	0.0201	0.0222	0	?	0.0294	0.0244
Cc1ccc(C(=O)Cn2c(C)cc(C)c(C#N)c2=O)cc1	0	0	0	-	0	0	-	-	-	-	-	-
O=C(c1ccco1)N1CCN(C(c2ccccc2)c2nnnn2C2CCCC2)CC1 (configuration not stated)	0	0	0	0	0	0	-	-	-	-	-	-
CC1Cc2ccccc2N1C(=O)CSc1ncc(-c2ccc(F)cc2)n1C (configuration not stated)	0	0	0	-	0	-4.17	0	0	0.0239	0.00601	0.0132	?
CC(CN1CCCCC1)OC(=O)C(C)(c1ccccc1)c1ccccc1 (configuration not stated)	0	0	0	0	0	0	-	-	-	-	-	-
